Measurements of several laboratories.
Compare with care: the assays were run in different laboratories.
CDK9: Cyclin-dependent kinase 9 (CDK9, Homo sapiens, UniProt P50750)
CDK9 with cyclin T1: Cyclin-dependent kinase 9, with cyclin T1 (CDK9, Homo sapiens, UniProt P50750)
CDK9 with cyclin K: Cyclin-dependent kinase 9, with cyclin K (CDK9, Homo sapiens, UniProt P50750)

Compound	target	effect on	mode	technique	tested at	endpoint	value
CC(=O)N1CCC(c2ccc(C(=O)NC(=N)N)cc2C(F)(F)F)CC1	CDK9	cell-free assay	–	competition with immobilised ligand	1 µM	remaining binding	100%
COc1cccc2c(NCc3ccccc3)nc(-n3c(N)nc4ccccc43)nc12	CDK9	target engagement in cells	inhibitor	chemoproteomics	20 mM	inhibition	-14.5%
N#CCCc1ccc2c(c1)-c1[nH]c3ccc([N+](=O)[O-])cc3c1CC(=O)N2	CDK9 with cyclin T1	cell-free assay	–	–	0.5 µM	remaining signal	28.6%
Cc1cc(-n2nc(Cc3cc(F)cc(C(F)(F)F)c3)nc2C)ccc1C(N)=O	CDK9	cell-free assay	–	competition with immobilised ligand	1 µM	remaining binding	100%
Cc1ccc(-n2nc(C(C)(C)C)cc2NC(=O)Nc2ccc(OCCN3CCOCC3)c3ccccc23)cc1	CDK9 with cyclin T1	enzyme activity	inhibitor	–	10 µM	inhibition	-17%
C=CC(=O)Nc1cc(Nc2nccc(Nc3cc(Cl)c(F)cc3C(C)(C)O)n2)c(OC)cc1N1CC[C@@H](N(C)C)C1	CDK9 with cyclin T1	enzyme activity	inhibitor	–	1 µM	inhibition	10%
COc1cc(/C=C/C(=O)CC(=O)/C=C/c2ccc(O)c(OC)c2)ccc1O	CDK9 with cyclin T1	enzyme activity	inhibitor	–	1 µM	activity vs control	88%
C#Cc1cccc(Nc2ncnc3cc(OCCOC)c(OCCOC)cc23)c1	CDK9 with cyclin T1	cell-free assay	–	–	0.5 µM	remaining signal	87.3%
CC(C)(C)c1nc2c(s1)c1nc(N)ncc1c1ccc(NS(=O)(=O)c3c(F)cccc3F)c(F)c12	CDK9 with cyclin T1	enzyme activity	inhibitor	radiometric	1 µM	remaining activity	102%
CCCOc1ccc([C@H]2[C@H](C(=O)O)[C@@H](c3ccc4c(c3)OCO4)CN2CC(=O)Nc2c(CC)cccc2CC)cc1	CDK9	cell-free assay	–	competition with immobilised ligand	1 µM	remaining binding	88%
O=C1Nc2ccc(Cl)cc2C1=Cc1cc(Cl)c(O)c(Cl)c1	CDK9 with cyclin T1	cell-free assay	–	–	0.5 µM	remaining signal	95.2%
CCOC(=O)c1cc2cc(-c3cc(C(=O)NCc4ccc(C(=O)O)cc4)nn3C)ccc2[nH]1	CDK9	cell-free assay	–	competition with immobilised ligand	0.1 µM	remaining binding	97%
Cc1ccc(Nc2nccc(N(C)c3ccc4c(C)n(C)nc4c3)n2)cc1S(N)(=O)=O	CDK9 with cyclin K	enzyme activity	inhibitor	–	0.5 µM	remaining activity	92.7%
c1ccc(CNc2nc(N3CCOc4ccccc43)nc3c2CCCC3)cc1	CDK9	target engagement in cells	inhibitor	chemoproteomics	20 mM	inhibition	-15.3%
CC(C)(C)c1nc(-c2cccc(NS(=O)(=O)c3c(F)cccc3F)c2F)c(-c2ccnc(N)n2)s1	CDK9 with cyclin K	enzyme activity	inhibitor	radiometric	1 µM	remaining activity	98%
CCN(CC)c1ccc(C2=NNC(=O)CC2C)cc1[N+](=O)[O-] (centres unmarked)	CDK9 with cyclin T1	enzyme activity	inhibitor	–	10 µM	remaining activity	105%

Compound	target	effect on	mode	technique	tested at	endpoint	value
CNC(=O)c1cc(Oc2ccc(NC(=O)Nc3ccc(Cl)c(C(F)(F)F)c3)cc2)ccn1	CDK9 with cyclin T1	enzyme activity	inhibitor	–	10 µM	inhibition	-6%
CCOc1cc(-c2nncn2C)ccc1Nc1ncc2cc(C)nc(NCC(C)(C)C)c2n1	CDK9 with cyclin K	cell-free assay	–	TR-FRET	1 µM	inhibition	≤ 15%
Cc1ccc(NC(=O)c2ccc(CN3CCN(C)CC3)cc2)cc1Nc1nc(-c2cccnc2)cs1	CDK9 with cyclin T1	cell-free assay	–	–	0.5 µM	remaining signal	99.2%
CCc1ccccc1C(=O)Nc1n[nH]c2c(C)c(F)c(C3C(C#N)=C(C)N(C)C(C)=C3C#N)cc12	CDK9	cell-free assay	–	competition with immobilised ligand	1 µM	remaining binding	94%
CN(C)C1CCN(CC#Cc2nn(C3CCCC3)c3nc(NCc4ccccc4)ncc23)C1 (centres unmarked)	CDK9 with cyclin T1	enzyme activity	inhibitor	FRET	10 µM	inhibition	-12%
CCN(CC)CCNC(=O)c1c(C)[nH]c(/C=C2\C(=O)Nc3ccc(F)cc32)c1C	CDK9 with cyclin T1	enzyme activity	inhibitor	–	10 µM	inhibition	37%
O=C1NC(=O)c2cc(Nc3ccc(F)cc3)c(Nc3ccc(F)cc3)cc21	CDK9 with cyclin T1	cell-free assay	–	–	0.5 µM	remaining signal	95.4%
COc1cc(Cl)c(C(=O)N[C@@H](CN[C@H]2CC[C@@H](N)CC2)Cc2ccc(C#N)cc2)cc1-c1ccc(CN[C@H](C)c2ccc(C)cc2)o1	CDK9 with cyclin T1	enzyme activity	inhibitor	–	1 µM	remaining activity	99%
Nc1nc(Nc2ccc(S(N)(=O)=O)cc2)sc1C(=O)c1ccccc1[N+](=O)[O-]	CDK9	enzyme activity	inhibitor	–	0.1 µM	inhibition	90 to 93%
COc1cc(-c2cc(-c3ccc(N4CCNCC4)cc3)cnc2C)cc(OC)c1OC	CDK9 with cyclin T1	enzyme activity	inhibitor	–	0.1 µM	inhibition	3%
CCC(=O)N[C@@H]1CC[C@H](C(=O)N(C)c2ccc(-c3nc4ccccc4o3)cc2)C1	CDK9	cell-free assay	–	competition with immobilised ligand	1 µM	remaining binding	100%
O=C(CSc1nc2nccnc2c(=O)n1CCc1ccccc1)Nc1nccs1	CDK9 with cyclin K	enzyme activity	inhibitor	–	10 µM	inhibition	-8%
CS(=O)(=O)NCC[C@H](NC(=O)c1cncc2c1cnn2-c1ccc(F)cc1)c1ccnc(S(C)(=O)=O)c1	CDK9	cell-free assay	–	competition with immobilised ligand	1 µM	remaining binding	100%
Cc1cnc(NC2CCOCC2)nc1-n1cnc(C(=O)NC(CN)c2cc(F)cc(Cl)c2)c1 (centres unmarked)	CDK9 with cyclin T1	enzyme activity	inhibitor	radiometric	1 µM	remaining activity	46%
Cc1nc(C2CCN(C(=O)c3ccc(OC(F)(F)F)cc3N)CC2)c2ncc(N3CCN(C)CC3)cc2n1	CDK9	cell-free assay	–	competition with immobilised ligand	1 µM	remaining binding	79%
Cc1ccc(C(=O)Nc2ccc(CN3CCN(C)CC3)c(C(F)(F)F)c2)cc1C#Cc1cnc2cccnn12	CDK9	enzyme activity	inhibitor	–	23.5 nM	remaining activity	96%
